Shown are actives, neighbours in structure and some others; about 2.3% of the full set was active somewhere.
MC4R antagonist: MC4R antagonists of cAMP signaling, primary screen, cell-based, TR-FRET, antagonist arm of biased-ligand search | inhibition, % at 6.5 µM | 360,000 tested, 0.48% active | Melanocortin receptor 4 (Homo sapiens), P32245 | MC4R-expressing cells, MTII-stimulated cAMP, LANCE TR-FRET;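 active means inhibition above its plate's cutoff, the mean of tested wells on that plate plus 3 SD, cut at about 29% in these data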;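 further: 0% = Melanotan II alone and 100% = Melanotan II plus saturating MCL0020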
Target sequence (P32245 whole entry, looked up): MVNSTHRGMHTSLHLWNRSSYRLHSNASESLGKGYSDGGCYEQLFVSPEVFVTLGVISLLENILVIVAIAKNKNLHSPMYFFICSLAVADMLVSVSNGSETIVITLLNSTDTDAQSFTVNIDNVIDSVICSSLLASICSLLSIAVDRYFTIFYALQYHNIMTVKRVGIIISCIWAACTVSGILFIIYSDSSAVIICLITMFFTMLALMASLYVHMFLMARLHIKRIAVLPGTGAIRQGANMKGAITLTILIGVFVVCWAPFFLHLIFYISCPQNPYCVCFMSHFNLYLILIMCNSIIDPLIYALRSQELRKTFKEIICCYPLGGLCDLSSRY
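material = U2OS cells stably expressing human melanocortin 4 receptor (MC4R) | also added = Melanotan II challenge | dosing = single nominal compound dose of 6.5 µM | detection = TR-FRET with Eu-cAMP and labeled anti-cAMP, 671 nm | replication = singlicate | timing = compound 30 min, challenge 1 h, detection 1 h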
MsrA inhibitor: bovine MsrA enzyme inhibitors, primary screen, biochemical, absorbance, HTS. Methionine sulfoxide reductase A (Bos taurus). purified bovine MsrA, absorbance read-out. inhibition, % at 15.5 µM. 360,000 tested, 0.75% active. AID 651718, 2012;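 further: 0% = vehicle wells with enzyme and 100% = reference inhibitor wells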
MC4R barr agon: MC4R agonists recruiting beta-arrestin, primary screen, cell-based, luminescence, agonist arm of biased-ligand search; AID 540308, 2011; U2OS MC4R beta-arrestin complementation; percent of melanotan II response, DMSO zero; 360,000 tested, 0.98% active; Melanocortin receptor 4 (Homo sapiens), P32245; activation, % at 8.9 µM;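 active means activation above a per-plate cutoff, the mean activation of sample wells on that plate plus 3 SD, cut at about 8% in these data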
MsrA act: bovine MsrA enzyme activators, primary screen, biochemical, absorbance, HTS | purified bovine MsrA, absorbance read-out | activation, % at 10.6 µM | 360,000 tested, 0.3% active; in the data active means activation above about 7.5%;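 further: 0% = vehicle and 100% = reference activator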
MsrA inh confirm: bovine MsrA inhibitors, retest, confirmation, biochemical, absorbance, HTS. shares compounds with MsrA inhibitor. purified bovine MsrA, absorbance read-out. inhibition, % at 15.5 µM. 2,300 tested, 41% active;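 further: coupled to thioredoxin reductase with NADPH and selenocystamine and DMSO as substrate; 0% = vehicle only and 100% = full effect of reference inhibitor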
Starred values were filed as active, the others as inactive. Unless noted, no stated cut-off is given here; in the data, active means inhibition above about 4.5%; inactive means the rest.

For O=S1(=O)N=C(N(CCO)/N=C/C=C/c2ccccc2)c2ccccc21 the results were MC4R antagonist 4, MsrA inhibitor 8.3*, MC4R barr agon 0, MsrA act -8 and MsrA inh confirm 5.7*.
`S=c1[nH]nc(-c2ccccc2)n1/N=C/C=C/c1ccco1` gave MC4R antagonist 5, MsrA inhibitor 5.7*, MC4R barr agon -1, MsrA act 2 and MsrA inh confirm 6.2*.
COc1cc(C=O)ccc1O was read as MC4R antagonist 4, MsrA inhibitor 6.2*, MC4R barr agon -1, MsrA act -8 and MsrA inh confirm 3.
For O=S1(=O)c2cc(Cl)ccc2N2CCC[C@@H]2CN1Cc1ccc(Cl)c(Cl)c1 the results were MsrA inhibitor 2.
`CCCC1C2C(=O)N(c3ccccc3OCC)C(=O)C2ON1c1ccccc1` (stereo unspecified) gave MC4R antagonist 5, MsrA inhibitor 0, MC4R barr agon -2 and MsrA act 2.
O=S(=O)(c1ccccc1)c1nc(-c2cccs2)oc1NCCCn1ccnc1 was read as MC4R antagonist 12, MsrA inhibitor 2, MC4R barr agon 0 and MsrA act -4.
`COc1ccc(-c2cc(=O)c3cccc(CC(=O)O)c3o2)cc1` gave MsrA inhibitor 5.0* and MsrA inh confirm 4.6*.
For CC1Cc2ccccc2N1C1=CC(=O)CCC1 (stereo unspecified) the results were MC4R antagonist -2, MsrA inhibitor 5.5*, MC4R barr agon -1, MsrA act -4 and MsrA inh confirm 5.4*.
`COc1cc(/C=N/NC(=O)CSc2n[nH]c(=O)[nH]c2=O)cc(OC)c1O` gave MC4R antagonist 10, MsrA inhibitor 4.8*, MC4R barr agon -2, MsrA act -3 and MsrA inh confirm 2.
`O=C1N/C(=N/c2ccccn2)SC1Cc1ccccc1` (stereo unspecified) gave MC4R antagonist 10, MsrA inhibitor 0, MC4R barr agon 2 and MsrA act 0.
O=C(NCC(c1cccs1)N1CCOCC1)c1cn(-c2ccccc2)nc1-c1ccc(Cl)cc1 (stereo unspecified) was read as MC4R antagonist 2, MsrA inhibitor -2, MC4R barr agon -3 and MsrA act -2.
Screening O=c1cc(NCc2ccccc2)nc2ccccn12 returned MC4R antagonist 8, MsrA inhibitor 0, MC4R barr agon -1 and MsrA act -1.
For COc1ccc(S(=O)(=O)NCc2ccccn2)cc1OC the results were MC4R antagonist 4, MsrA inhibitor -1, MC4R barr agon 0 and MsrA act -2.
`CC(=O)Nc1ccc(SCC(=O)OCC(=O)NC(=O)NCc2ccco2)cc1` gave MC4R antagonist 7, MsrA inhibitor 1, MC4R barr agon 0 and MsrA act -2.
`O=C(O)c1ccc(N/N=C/c2c[nH]c3ccccc23)cc1` gave MC4R antagonist -3, MsrA inhibitor 5.6*, MC4R barr agon 0, MsrA act -5 and MsrA inh confirm 6.1*.
`COc1ccc(-n2nnnc2C(C2CC2)N2CCN(C/C=C/c3ccccc3)CC2)cc1` (stereo unspecified) gave MsrA inhibitor -1 and MsrA act -7.
O=C(N/N=C/c1ccc(N2CCOCC2)cc1)c1ccc(O)cc1 was read as MC4R antagonist 14, MsrA inhibitor 5.6*, MC4R barr agon 0, MsrA act -6 and MsrA inh confirm 4.8*.
O=C1NC(=Nc2ccc(O)cc2)S/C1=C/c1ccco1 was read as MC4R antagonist -31, MsrA inhibitor 4.7*, MC4R barr agon -2, MsrA act -7 and MsrA inh confirm 4.7*.
For CC[n+]1c(/C=C/c2c[nH]c3ccccc23)ccc2cc(C)ccc21 the results were MsrA inhibitor 2.

Source: PubChem BioAssay
